Calls of active or inactive are those of the source. The rule behind the calls is not given here.
Columns and labels:
[1] = Inhibition of Escherichia coli recombinant His6-tagged DXR expressed in Escherichia coli XL-1 blue using DXP as substrate incubated for 2 mins prior to substrate addition measured after 5 mins by spectrophotometric analysis
Summary of the method: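 His-tagged E. coli DXR, assayed at pH 7.5. Inhibitor was pre-incubated with enzyme and NADPH for 2 min at 37 °C, then DXP was added to start the reaction. Activity was read as NADPH consumption at 340 nm on a UV–visible spectrophotometer, and IC50 was derived from it.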

[2] = Inhibition of Escherichia coli recombinant His6-tagged DXR expressed in Escherichia coli XL-1 blue using DXP as substrate after 5 mins by spectrophotometric analysis
Summary of the method: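 Recombinant His-tagged E. coli DXR. DXP-to-MEP conversion followed as NADPH consumption at 340 nm by UV–visible spectrophotometry, assay pH 7.5. Enzyme, NADPH and inhibitor were not pre-incubated; the reaction was started by adding DXP. IC50 derived from the rate data.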

Escherichia coli [3] = assay: Inhibition of Escherichia coli recombinant His6-tagged DXR expressed in Escherichia coli XL-1 blue using DXP as substrate at 1000 uM after 5 mins by spectrophotometric analysis
Escherichia coli [4] = assay: Inhibition of Escherichia coli recombinant His6-tagged DXR expressed in Escherichia coli XL-1 blue using DXP as substrate at 1000 uM incubated for 2 mins prior to substrate addition measured after 5 mins by spectrophotometric analysis
Escherichia coli [5] = assay: Ratio of IC50 for Escherichia coli recombinant His6-tagged DXR without preincubation to IC50 for Escherichia coli recombinant His6-tagged DXR with preincubation
[6] = Drug degradation assessed as carbon disulfide production at pH 7.5; type: physicochemical; settings: buffer

Row | Compound | IC50 [1] [mM] | IC50 [2] [mM] | inhibition (Escherichia coli [3]) | inhibition (Escherichia coli [4]) | Ratio IC50 (Escherichia coli [5]) | Drug degradation [6]
1 | NNC(=O)CCCP(=O)(O)O | 1 | 1.8 | – | – | – | –
2 | CSC(=S)NCCP(=O)(O)O | 2.7 | 2.8 | – | – | – | –
3 | CON(C)C(=O)CCCP(=O)(O)O | 3.8 | 6.9 | – | – | – | –
4 | O=P(O)(O)CCCc1cccc(O)c1O | – | – | inactive | inactive | – | –
5 | CONC(=O)CCCP(=O)(O)O | 0.93 | 11.5 | – | – | – | –
6 | CN(O)C(=O)CCCP(=O)(O)O | 4.8e-05 | 0.0005 | – | – | 10 | –
7 | O=CN(O)CCCP(=O)(O)O [FOSMIDOMYCIN] | 3.2e-05 | 0.00025 | – | – | 8 | –
8 | CN(CCCP(=O)([O-])O)C(=S)[S-].[Na+].[Na+] | – | – | inactive | inactive | – | Active
9 | CSC(=S)N(C)CCCP(=O)(O)O | – | – | inactive | inactive | – | –
10 | O=P(O)(O)CCc1cccc(O)c1O | 1.2 | 2 | – | – | – | –
11 | CN(CCP(=O)([O-])O)C(=S)[S-].[Na+].[Na+] | – | – | inactive | inactive | – | Active

Reference: ChEMBL document CHEMBL2157892, “Modifications around the hydroxamic acid chelating group of fosmidomycin, an inhibitor of the metalloenzyme 1-deoxyxylulose 5-phosphate reductoisomerase (DXR)” (Bioorg Med Chem Lett, 2012)
